pIC50: −log10 of the molar value. Activity calls are given as the source filed them. The calls are words filed in the database; no cut-off is given here.
Columns and labels:
CREB-binding protein = CREB-binding protein (Homo sapiens, UniProt Q92793); assay: Binding affinity to CBP bromodomain (unknown origin) incubated for 60 mins by TR-FRET assay
MV4-11 [1] = assay: Antitumor activity against human MV4-11 cells xenografted in BALB/c mouse assessed as tumor growth inhibition at 60 mg/kg,po QD for 28 days; format: functional; settings: MV4-11, 672 h, time 28 day, read-out: TGI
Outline: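 Single-agent efficacy in MV-4-11 AML mouse xenograft. Tumor volume (mm3) and percent body-weight change were tracked over the treatment days.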

[2] = biological target: T1, ATPase family AAA domain-containing protein 2 (Homo sapiens, UniProt Q6PL18); assay: Binding affinity to ATAD2 bromodomain (unknown origin) incubated for 60 mins by TR-FRET assay
T1 sequence (Q6PL18 whole entry): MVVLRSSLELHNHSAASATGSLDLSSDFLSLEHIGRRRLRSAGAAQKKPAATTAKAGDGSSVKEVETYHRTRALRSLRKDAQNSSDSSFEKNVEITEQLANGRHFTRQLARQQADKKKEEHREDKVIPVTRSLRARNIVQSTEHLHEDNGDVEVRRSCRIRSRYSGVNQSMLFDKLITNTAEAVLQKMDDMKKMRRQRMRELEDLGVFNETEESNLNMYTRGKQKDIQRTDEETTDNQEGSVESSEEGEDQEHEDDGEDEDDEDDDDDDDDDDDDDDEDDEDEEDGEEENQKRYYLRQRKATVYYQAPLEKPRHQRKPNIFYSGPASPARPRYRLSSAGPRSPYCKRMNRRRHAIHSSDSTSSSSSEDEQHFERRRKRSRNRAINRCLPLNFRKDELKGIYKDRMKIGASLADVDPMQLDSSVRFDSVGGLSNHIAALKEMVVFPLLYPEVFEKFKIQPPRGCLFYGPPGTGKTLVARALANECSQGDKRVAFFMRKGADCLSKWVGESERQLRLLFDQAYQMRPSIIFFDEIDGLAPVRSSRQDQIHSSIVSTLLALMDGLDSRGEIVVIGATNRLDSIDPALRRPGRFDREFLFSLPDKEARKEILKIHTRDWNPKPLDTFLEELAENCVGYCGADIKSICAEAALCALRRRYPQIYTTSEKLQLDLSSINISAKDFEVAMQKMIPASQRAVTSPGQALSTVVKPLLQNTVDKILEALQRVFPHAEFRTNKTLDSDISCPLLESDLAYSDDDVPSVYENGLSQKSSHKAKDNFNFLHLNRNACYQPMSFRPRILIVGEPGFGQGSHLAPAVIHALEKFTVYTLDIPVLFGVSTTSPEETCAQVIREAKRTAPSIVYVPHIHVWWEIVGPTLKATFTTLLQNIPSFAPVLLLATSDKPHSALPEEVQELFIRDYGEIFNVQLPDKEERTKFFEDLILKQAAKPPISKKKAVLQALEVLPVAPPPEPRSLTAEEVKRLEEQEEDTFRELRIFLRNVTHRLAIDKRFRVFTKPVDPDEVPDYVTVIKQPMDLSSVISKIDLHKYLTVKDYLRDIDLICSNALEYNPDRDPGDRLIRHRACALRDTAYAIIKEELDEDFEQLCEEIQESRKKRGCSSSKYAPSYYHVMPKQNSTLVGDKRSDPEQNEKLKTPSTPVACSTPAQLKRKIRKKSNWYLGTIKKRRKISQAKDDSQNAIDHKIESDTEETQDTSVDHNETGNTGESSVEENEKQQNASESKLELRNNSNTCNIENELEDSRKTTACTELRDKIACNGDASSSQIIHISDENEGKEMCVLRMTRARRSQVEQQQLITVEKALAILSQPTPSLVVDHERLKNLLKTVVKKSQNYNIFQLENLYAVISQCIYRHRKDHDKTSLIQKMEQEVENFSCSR

[3] = Toxicity against BALB/c mouse plasma xenografted with human MV4-11 cells assessed as body weight loss at 60 mg/kg,po QD for 28 days; format: organism-based; settings: in vivo, 672 h, time 28 day
Outline: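 Body weight change (%) followed in MV-4-11 AML mouse xenograft during 28 days of oral single-agent dosing (30 mg/kg once or twice daily, 60 mg/kg once daily), vehicle PO BID as control.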

Cytochrome P450 = assay: Inhibition of CYP450 (unknown origin) at 10 uM; format: ADME, protein assay; settings: human
Outline: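 Cytochrome P450 activity tested with compound at 10 µM against a number of common isoforms; time-dependent inhibition also assessed.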

[4] = Unbound AUC in dog at 2.5 mg/kg,po; format: ADME, organism-based, Canis lupus familiaris; settings: in vivo
MV4-11 [5] = assay: Antitumor activity against human MV4-11 cells xenografted in BALB/c mouse assessed as modest tumor growth inhibition at 10 mg/kg,sc BID for 28 days; format: functional, organism-based; settings: time 28.0 day
[6] = Total clearance in rat at 1 mg/kg,iv; format: ADME, organism-based; settings: in vivo
MV4-11 [7] = assay: In vivo inhibition of BRD4 in human MV4-11 cells xenografted in BALB/c mouse assessed as reduction in cellular MYC mRNA expression level in tumor at 15 mg/kg,sc BID and measured at 4 hrs by PCR anlaysis; format: functional, organism-based
Outline: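 Pharmacodynamic study in MV-4-11 AML mouse xenograft. Dosing was 15 mg/kg subcutaneous twice daily. At 4, 8 and 12 h after the second dose, MYC mRNA was measured against vehicle, and compound levels were measured in plasma and tumor. Free plasma concentration was estimated alongside total levels.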

Chain of CREB-binding protein (Q92793 whole entry): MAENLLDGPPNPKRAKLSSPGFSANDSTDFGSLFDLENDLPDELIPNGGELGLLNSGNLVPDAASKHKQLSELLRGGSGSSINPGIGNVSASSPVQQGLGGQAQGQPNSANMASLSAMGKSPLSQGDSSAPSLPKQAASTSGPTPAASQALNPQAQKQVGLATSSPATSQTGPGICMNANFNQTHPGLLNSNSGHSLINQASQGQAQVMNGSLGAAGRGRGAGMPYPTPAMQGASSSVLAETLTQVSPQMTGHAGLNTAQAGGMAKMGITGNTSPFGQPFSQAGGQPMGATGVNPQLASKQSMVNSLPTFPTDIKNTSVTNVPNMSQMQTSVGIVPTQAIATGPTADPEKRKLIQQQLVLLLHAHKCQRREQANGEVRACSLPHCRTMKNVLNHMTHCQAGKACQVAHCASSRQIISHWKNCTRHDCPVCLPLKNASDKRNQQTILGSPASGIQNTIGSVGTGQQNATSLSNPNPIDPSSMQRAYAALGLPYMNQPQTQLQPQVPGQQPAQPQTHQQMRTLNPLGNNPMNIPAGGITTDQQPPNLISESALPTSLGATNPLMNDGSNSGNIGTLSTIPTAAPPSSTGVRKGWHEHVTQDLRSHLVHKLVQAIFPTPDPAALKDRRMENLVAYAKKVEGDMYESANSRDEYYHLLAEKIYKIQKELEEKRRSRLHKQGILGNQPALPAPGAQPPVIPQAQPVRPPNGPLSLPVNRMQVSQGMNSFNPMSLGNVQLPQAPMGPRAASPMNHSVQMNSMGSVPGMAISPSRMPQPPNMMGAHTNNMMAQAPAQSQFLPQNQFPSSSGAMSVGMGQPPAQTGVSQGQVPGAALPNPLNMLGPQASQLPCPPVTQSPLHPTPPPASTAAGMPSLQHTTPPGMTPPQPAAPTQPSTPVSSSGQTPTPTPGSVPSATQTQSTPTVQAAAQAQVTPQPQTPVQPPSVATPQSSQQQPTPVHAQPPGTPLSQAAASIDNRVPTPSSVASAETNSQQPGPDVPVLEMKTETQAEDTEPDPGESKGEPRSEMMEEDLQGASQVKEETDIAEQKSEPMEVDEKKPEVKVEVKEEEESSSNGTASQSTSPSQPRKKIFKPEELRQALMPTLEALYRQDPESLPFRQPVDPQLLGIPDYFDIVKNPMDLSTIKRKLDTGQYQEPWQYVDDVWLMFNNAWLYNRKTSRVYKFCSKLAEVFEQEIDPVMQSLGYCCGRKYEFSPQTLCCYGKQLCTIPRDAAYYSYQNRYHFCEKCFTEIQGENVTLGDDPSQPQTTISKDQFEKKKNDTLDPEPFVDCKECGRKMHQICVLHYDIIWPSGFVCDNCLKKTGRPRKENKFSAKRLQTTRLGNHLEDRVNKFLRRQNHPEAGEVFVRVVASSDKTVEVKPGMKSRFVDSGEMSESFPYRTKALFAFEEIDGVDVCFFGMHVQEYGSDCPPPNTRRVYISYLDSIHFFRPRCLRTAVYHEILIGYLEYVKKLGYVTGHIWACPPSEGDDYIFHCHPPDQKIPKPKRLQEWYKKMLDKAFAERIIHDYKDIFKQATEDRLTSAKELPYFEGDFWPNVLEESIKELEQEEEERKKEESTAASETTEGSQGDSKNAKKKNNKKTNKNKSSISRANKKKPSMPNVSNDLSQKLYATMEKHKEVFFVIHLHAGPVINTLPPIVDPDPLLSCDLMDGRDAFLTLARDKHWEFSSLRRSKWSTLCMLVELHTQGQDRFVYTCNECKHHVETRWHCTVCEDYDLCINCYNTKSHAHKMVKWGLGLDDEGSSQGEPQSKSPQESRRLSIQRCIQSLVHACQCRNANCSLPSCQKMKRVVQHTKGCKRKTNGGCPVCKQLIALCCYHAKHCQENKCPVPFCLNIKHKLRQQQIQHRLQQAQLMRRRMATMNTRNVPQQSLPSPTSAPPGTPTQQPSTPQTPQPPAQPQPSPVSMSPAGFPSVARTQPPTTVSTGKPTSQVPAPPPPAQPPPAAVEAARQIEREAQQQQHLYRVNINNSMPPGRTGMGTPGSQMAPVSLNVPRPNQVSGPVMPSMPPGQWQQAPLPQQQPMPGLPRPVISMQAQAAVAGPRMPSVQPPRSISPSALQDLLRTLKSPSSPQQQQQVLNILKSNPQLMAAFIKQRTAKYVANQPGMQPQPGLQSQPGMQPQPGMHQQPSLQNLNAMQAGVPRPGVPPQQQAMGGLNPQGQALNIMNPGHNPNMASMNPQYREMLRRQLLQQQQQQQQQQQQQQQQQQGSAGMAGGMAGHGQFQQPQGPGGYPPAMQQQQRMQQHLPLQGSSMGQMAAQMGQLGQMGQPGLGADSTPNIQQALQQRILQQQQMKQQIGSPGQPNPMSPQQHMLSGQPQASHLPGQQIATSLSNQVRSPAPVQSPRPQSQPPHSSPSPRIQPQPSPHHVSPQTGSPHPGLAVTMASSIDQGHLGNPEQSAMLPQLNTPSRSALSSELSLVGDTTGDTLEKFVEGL

pIC50 (CREB-binding protein): < 4.70
pIC50 [2]: < 4.10
inhibition (INH) (Cytochrome P450): Not Active
fAUC [4]: 1.1 µM·h
clearance [6]: 20 mL/min/kg
SMILES: Cc1noc2c1-c1ccccc1C(c1ccc(Cl)cc1)=N[C@H]2CC(N)=O [PELABRESIB]
inhibition in vivo at 60 mg/kg (MV4-11 [1]): 74%
Activity [3]: Non-Toxic
Activity (MV4-11 [5]): Active
inhibition (MV4-11 [7]): Active

Reference: ChEMBL document CHEMBL5252513, “Identification of a Benzoisoxazoloazepine Inhibitor (CPI-0610) of the Bromodomain and Extra-Terminal (BET) Family as a Candidate for Human Clinical Trials” (J Med Chem, 2016)
